Source: ChEMBL document CHEMBL1131138, “A novel class of orally active non-peptide bradykinin B2 receptor antagonists. 3. Discovering bioisosteres of the imidazo[1,2-a] pyridine moiety” (J Med Chem, 1998)

Key:
Cavia porcellus [1] = test: Inhibition of Bradykinin induced Bronchoconstriction in anaesthetized guinea pig at 0.32mg/kg, po; assay type: functional
Summary of the method: (§1)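 Male Hartley guinea pigs (470–750 g), fasted overnight, anesthetized with ip pentobarbital (30 mg/kg) and ventilated at 10 mL/kg, 60 breaths/min. Given alcuronium (0.5 mg/kg iv) and propranolol (10 mg/kg sc). BK 5 μg/kg iv, with bronchoconstriction read as peak pulmonary insufflation pressure (modified Konzett–Rössler).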

Cavia porcellus [2] = test: In vivo inhibition of Bradykinin induced Bronchoconstriction in anaesthetized guinea pig following 1 mg/kg p.o.; assay type: functional; conditions: route oral; summary of the method: as §1
B2 bradykinin receptor [3] = target: T1, B2 bradykinin receptor (Cavia porcellus, UniProt O70526); test: Concentration required to inhibit specific binding of [ 3H]BK (0.06 nM) to Bradykinin receptor B2 in guinea pig ileum membrane preparations by 50%.; assay type: cell membranes
T1 sequence (O70526 whole entry): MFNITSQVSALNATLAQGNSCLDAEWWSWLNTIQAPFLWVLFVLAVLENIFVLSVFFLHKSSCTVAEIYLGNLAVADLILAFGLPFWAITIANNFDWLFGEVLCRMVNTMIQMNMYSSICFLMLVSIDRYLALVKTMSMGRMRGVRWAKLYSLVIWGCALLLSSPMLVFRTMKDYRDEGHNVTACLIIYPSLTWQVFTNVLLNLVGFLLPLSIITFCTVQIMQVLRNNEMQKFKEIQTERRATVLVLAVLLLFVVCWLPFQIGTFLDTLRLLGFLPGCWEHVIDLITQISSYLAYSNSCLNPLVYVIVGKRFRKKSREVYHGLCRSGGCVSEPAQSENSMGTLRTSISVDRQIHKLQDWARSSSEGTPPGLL
Summary of the method: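 Ileal membranes from male Hartley guinea pigs (0.2 mg protein/mL) in TES buffer pH 6.8 with phenanthroline, bacitracin, DTT, captopril and BSA. Incubated with 0.06 nM [3H]BK plus compound for 60 min at room temperature, then filtered through GF/B and counted by scintillation.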

B2 bradykinin receptor [4] = target: T2, B2 bradykinin receptor (Homo sapiens, UniProt P30411); test: Inhibition specific binding of [3H]BK (1.0 nM) to human Bradykinin receptor B2 which was expressed in CHO (Chinese hamster ovary) cells by 50%.; assay type: cell-based
T2 sequence (P30411 whole entry): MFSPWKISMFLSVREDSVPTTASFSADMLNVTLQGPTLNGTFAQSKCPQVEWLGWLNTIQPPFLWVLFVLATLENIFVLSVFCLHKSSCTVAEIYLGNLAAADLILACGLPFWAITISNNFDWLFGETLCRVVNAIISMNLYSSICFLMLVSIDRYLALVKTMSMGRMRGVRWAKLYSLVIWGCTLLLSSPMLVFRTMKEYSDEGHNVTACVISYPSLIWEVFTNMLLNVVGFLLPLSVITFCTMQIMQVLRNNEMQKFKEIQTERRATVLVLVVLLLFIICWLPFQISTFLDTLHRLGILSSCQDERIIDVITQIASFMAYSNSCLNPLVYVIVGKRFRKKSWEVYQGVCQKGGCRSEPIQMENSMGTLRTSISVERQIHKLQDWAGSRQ
Summary of the method: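 CHO (dhfr−) cells stably expressing human B2 receptor, seeded at 3.0 × 10^4 cells/well and cultured 1 day. Whole cells incubated with 1.0 nM [3H]BK plus compound for 2 h at 4 °C in HEPES/N-methyl-D-glucamine buffer pH 7.2 with bacitracin, enalaprilat and BSA. Washed, solubilized in SDS/NaOH and counted. Nonspecific binding with 1 μM BK; DMSO below 3%; three experiments.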

B2 bradykinin receptor [5] = target: T2, B2 bradykinin receptor; test: Concentration required to inhibit specific binding of [3H]BK (1.2 nM) to A-431 cells (human epidermoid carcinoma) which express Bradykinin receptor B2 by 50%.; assay type: cell-based

IC50 (B2 bradykinin receptor [3]) [nM]	IC50 (B2 bradykinin receptor [4]) [nM]	IC50 (B2 bradykinin receptor [5]) [nM]	Structure (SMILES)	inhibition in vivo at 0.32 mg/kg (Cavia porcellus [1]) [%]	inhibition in vivo at 1 mg/kg (Cavia porcellus [2]) [%]
0.76	0.51	–	Cc1ccc2cccc(OCc3c(Cl)ccc(N(C)C(=O)CNC(=O)/C=C/c4ccc(/C=C/c5ccncc5)nc4)c3Cl)c2n1	43.6	87.3
0.46	1.4	–	CC(=O)Nc1ccc(/C=C/C(=O)NCC(=O)N(C)c2ccc(Cl)c(COc3cccc4ccc(C)nc34)c2Cl)cn1 [FR-173657]	73.2	94.4
0.65	4.2	–	COc1nc2c(OCc3c(Cl)ccc(N(C)C(=O)CNC(=O)/C=C/c4ccc(NC(C)=O)nc4)c3Cl)cccc2n1C	–	55.4
0.68	4.6	–	CNC(=O)c1ccc(/C=C/C(=O)NCC(=O)N(C)c2ccc(Cl)c(COc3cccc4ccc(C)nc34)c2Cl)cn1	68.4	93.9
1.3	3.9	–	Cc1ccc2cccc(OCc3c(Cl)ccc(N(C)C(=O)CNC(=O)/C=C/c4ccc(C(=O)N(C)C)cc4)c3Cl)c2n1	50.8	89.7
1.9	44	–	Cc1cnc2cccc(OCc3c(Cl)ccc(N(C)C(=O)CNC(=O)/C=C/c4ccc(C(=O)N(C)C)cc4)c3Cl)c2n1	–	–
2.2	58	–	CNC(=O)c1ccc(/C=C/C(=O)NCC(=O)N(C)c2ccc(C)c(COc3cccc4ccc(C)nc34)c2C)cn1	–	–
200	94	–	CNC(=O)c1ccc(/C=C/C(=O)NCC(=O)N(C)c2ccc(C)c(COc3cccc4c3nc(C(C)=O)n4C)c2C)cc1	–	–
8.9	48	–	CCn1c(C)nc2c(OCc3c(Cl)ccc(N(C)C(=O)CNC(=O)/C=C/c4ccc(C(=O)NC)cc4)c3Cl)cccc21	–	–
> 10000	–	> 10000	CNC(=O)c1ccc(/C=C/C(=O)NCC(=O)N(C)c2ccc(Cl)c(COc3ccc4ccc(C)nc4c3)c2Cl)cc1	–	–
0.13	5.2	–	Cc1ccc2cccc(OCc3c(Cl)ccc(N(C)C(=O)CNC(=O)/C=C/c4ccc(N5CCCC5=O)nc4)c3Cl)c2n1	68.6	89.9
510	> 1000	–	CNC(=O)c1ccc(/C=C/C(=O)NCC(=O)N(C)c2ccc(Cl)c(COc3cccc4c3nc(-c3ccccc3)n4C)c2Cl)cc1	–	–
–	9	–	CNC(=O)c1ccc(/C=C/C(=O)NCC(=O)N(C)c2ccc(Cl)c(COc3cccn4c(Br)c(C)nc34)c2Cl)cc1	–	–
–	2.2	–	Cc1nc2c(OCc3c(Cl)ccc(N(C)C(=O)CNC(=O)/C=C/c4ccc(C(=O)N(C)C)cc4)c3Cl)cccn2c1Br	–	–
0.79	470	–	Cc1ccc2cccc(OCc3c(Cl)ccc(N(C)C(=O)CNC(=O)/C=C/c4cccnc4)c3Cl)c2n1	63.7	97.2
2.4	46	–	Cc1cnc2cccc(OCc3c(C)ccc(N(C)C(=O)CNC(=O)/C=C/c4ccc(N5CCCC5=O)cc4)c3C)c2n1	–	–
90	730	–	CCOc1nc2c(OCc3c(C)ccc(N(C)C(=O)CNC(=O)/C=C/c4ccc(C(=O)NC)cc4)c3C)cccc2n1C	–	–
3.3	2.8	–	Cc1ccc2cccc(OCc3c(Cl)ccc(N(C)C(=O)CNC(=O)/C=C/c4ccc(NC(=O)c5ccncc5)nc4)c3Cl)c2n1	–	68.8
0.47	9.3	–	Cc1ccc2cccc(OCc3c(C)ccc(N(C)C(=O)CNC(=O)/C=C/c4ccc(N5CCCC5=O)cc4)c3C)c2n1	75.7	94.9
11	30	–	Cc1ccc2cccc(OCc3c(Cl)ccc(N(C)C(=O)CNC(=O)/C=C/c4ccc(C(=O)Nc5ccccn5)cc4)c3Cl)c2n1	–	–
0.5	1.9	–	CC(=O)Nc1ccc(/C=C/C(=O)NCC(=O)N(C)c2ccc(Cl)c(COc3cccc4ccc(C)nc34)c2Cl)cc1	33.2	80
38	160	–	CNC(=O)c1ccc(/C=C/C(=O)NCC(=O)N(C)c2ccc(C)c(COc3cccc4c3nc(N(C)C)n4C)c2C)cc1	–	–

IC50 (B2 bradykinin receptor [3]) [nM]	IC50 (B2 bradykinin receptor [4]) [nM]	IC50 (B2 bradykinin receptor [5]) [nM]	Structure (SMILES)	inhibition in vivo at 0.32 mg/kg (Cavia porcellus [1]) [%]	inhibition in vivo at 1 mg/kg (Cavia porcellus [2]) [%]
0.62	7.5	–	Cc1ccc2cccc(OCc3c(Cl)ccc(N(C)C(=O)CNC(=O)/C=C/c4ccc(C(=O)Nc5cccnc5)cc4)c3Cl)c2n1	–	46.8
0.94	14	–	COc1nc2c(OCc3c(Cl)ccc(N(C)C(=O)CNC(=O)/C=C/c4ccc(C(=O)N(C)C)cc4)c3Cl)cccc2n1C	–	87.7
1100	8400	–	CCOC(=O)Cc1nc2c(OCc3c(C)ccc(N(C)C(=O)CNC(=O)/C=C/c4ccc(C(=O)NC)cc4)c3C)cccc2n1C	–	–
9.5	79	–	CNC(=O)c1ccc(/C=C/C(=O)NCC(=O)N(C)c2ccc(C)c(COc3cccc4c3nc(SC)n4C)c2C)cc1	–	–
0.94	8.5	–	COc1nc2c(OCc3c(C)ccc(N(C)C(=O)CNC(=O)/C=C/c4ccc(NC(C)=O)nc4)c3C)cccc2n1C	75.2	98.4
1.1	1.8	–	Cc1ccc2cccc(OCc3c(Cl)ccc(N(C)C(=O)CNC(=O)/C=C/c4ccc(C(=O)Nc5ccncc5)cc4)c3Cl)c2n1	–	29.5
94	670	–	CNC(=O)c1ccc(/C=C/C(=O)NCC(=O)N(C)c2ccc(C)c(COc3cccc4c3nc(NC)n4C)c2C)cc1	–	–
48	130	–	CC(=O)Nc1ccc(/C=C/C(=O)NCC(=O)N(C)c2ccc(C)c(COc3cccc4ncc(C)nc34)c2C)cn1	–	–
1000	9100	–	CNC(=O)c1ccc(/C=C/C(=O)NCC(=O)N(C)c2ccc(C)c(COc3cccc4c3nc(COC)n4C)c2C)cc1	–	–
4.1	130	–	Cc1cnc2cccc(OCc3c(C)ccc(N(C)C(=O)CNC(=O)/C=C/c4ccc(C(=O)N(C)C)cc4)c3C)c2n1	–	–
6.3	11	–	Cc1ccc2cccc(OCc3c(Cl)ccc(N(C)C(=O)CNC(=O)/C=C/c4ccc(C(=O)Nc5ccccc5)cc4)c3Cl)c2n1	–	–
23	270	–	CNC(=O)c1ccc(/C=C/C(=O)NCC(=O)N(C)c2ccc(Cl)c(COc3cccc4c(C)c(C)oc34)c2Cl)cc1	–	–
18	590	–	CNC(=O)c1ccc(/C=C/C(=O)NCC(=O)N(C)c2ccc(C)c(COc3cccc4ncc(C)nc34)c2C)cn1	–	–
0.82	8.5	–	CC(=O)Nc1ccc(/C=C/C(=O)NCC(=O)N(C)c2ccc(C)c(COc3cccc4ccc(C)nc34)c2C)cn1	55.5	98.2
1.4	39	–	Cc1ccc2cccc(OCc3c(C)ccc(N(C)C(=O)CNC(=O)/C=C/c4ccc(N5CCCC5=O)nc4)c3C)c2n1	–	–
0.69	340	–	Cc1ccc2cccc(OCc3c(Cl)ccc(N(C)C(=O)CNC(=O)/C=C/c4ccccc4)c3Cl)c2n1	–	25.2
0.97	4.8	–	CNC(=O)c1ccc(/C=C/C(=O)NCC(=O)N(C)c2ccc(C)c(COc3cccc4ccc(C)nc34)c2C)cc1	79	90.5
1.1	26	–	Cc1cnc2cccc(OCc3c(Cl)ccc(N(C)C(=O)CNC(=O)/C=C/c4ccc(N5CCCC5=O)cc4)c3Cl)c2n1	–	–
0.55	3.2	–	Cc1ccc2cccc(OCc3c(Cl)ccc(N(C)C(=O)CNC(=O)/C=C/c4ccc(N5CCCC5=O)cc4)c3Cl)c2n1	44.7	85.3
3.5	17	–	CNC(=O)c1ccc(/C=C/C(=O)NCC(=O)N(C)c2ccc(C)c(COc3cccc4ncc(C)nc34)c2C)cc1	–	–
15	2.5	–	Cc1ccc2cccc(OCc3c(Cl)ccc(N(C)C(=O)CNC(=O)/C=C/c4ccc(C(=O)Nc5ccncc5)nc4)c3Cl)c2n1	–	60
